One data set relates to MOLT-4 cells. The data set can be described thus: MOLT-4 cell viability. The note with it: for pIC50: Homo sapiens, MOLT-4, 48 h, read-out: IC50 (MOLT-4 cells). Format: cell-based. An outline of the steps: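 MOLT-4 (T-ALL) cells, STR-profiled and mycoplasma-negative, were kept at 37 °C in 5% CO2. Between […] and 1 × 10^5 suspension cells were seeded per well and exposed to test compound for 48 h or 72 h. Viability was read with tetrazolium MTS reagent, and IC50 values were calculated from the viability data.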

The test system of another data set is NCI-H146 cells. The note with it: read-out: IC50 (NCI-H146 cells); NCI-H146 SCLC cells; earlier work; cited from earlier work.
Data set [1] addresses T1, Bcl-xL (Homo sapiens, UniProt Q07817). The data set can be described thus: Bcl-xL degradation in MOLT-4 cells. Format: cell-based. The procedure, abridged:
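MOLT-4 cells (RPMI 1640, 10% FBS, 1% penicillin–streptomycin, 37 °C, 5% CO2) were treated for 16 h across a concentration series, or at 100 nM over a time course. Where stated, cells had 1 μM MG-132 pretreatment for 2 h. Lysates were run on 4–20% Tris-glycine gels and blotted to PVDF, with ECL detection. Band densities were normalised to β-actin, three independent experiments, mean ± SD.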

The next data set relates to human platelets. The data set can be described thus: Human platelet viability assay. Format: cell-based.
The next data set relates to platelets. The data set is described as follows: In vivo platelet toxicity assay. The note with it: single dose 1.5 mg kg−1, i.p., mice.
For another data set, the system named is MOLT-4 xenograft. The data set is described as follows: MOLT-4 T-ALL xenograft mouse model. Format: in vivo. As to conditions: 1.5 mg kg−1, Q4D, i.p., MOLT-4 xenograft mice. An outline of the steps: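 MOLT-4 cells (5 × 10^6) in RPMI:Matrigel 1:1 were implanted s.c. in the right flank of 5-week-old CB-17 SCID mice. At mean tumour ~150 mm3, mice were randomised (n = 6 per group) to vehicle or 1.5 mg kg−1 i.p. every 4 days. The vehicle was 50% Phosal 50 PG, 45% Miglyol 810 N and 5% polysorbate 80. Calipers were used twice weekly, volume = (L × W2) × 0.5.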

For data set [2], the target named is T1, Bcl-xL. The data set is described as follows: Bcl-xL levels in human platelets. Format: cell-based. As to conditions: 48 h.
The test system of the next data set is SCLC cell lines. The data set is described as follows: Viability of a panel of SCLC cell lines. The class given is cell-based. As to conditions: 72 h. An outline of the steps:
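SCLC lines came from the NCI-Navy Medical Oncology supply, with H146 from ATCC. Stocks were STR-profiled and mycoplasma-negative, kept at 37 °C and 5% CO2.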

In data set [3] the test system is PARP and caspase-3 cleavage. The data set is described as follows: Western blot of cleaved PARP and cleaved caspase-3 in MOLT-4 cells. As to conditions: 16 h. Format: cell-based. The procedure, abridged: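 MOLT-4 cells were treated for 16 h across a concentration series. Lysates were immunoblotted (4–20% Tris-glycine gels, PVDF, 5% milk/TBST block, primary antibody overnight at 4 °C, HRP secondary, ECL) for cleaved PARP and cleaved caspase-3. Full-length PARP was detected by stripping and reprobing the membrane. Bands were normalised to β-actin.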
In general terms: In western blotting, separated proteins are transferred to a membrane and probed.

Molecules are shown by their SMILES. pIC50: −log10 of the molar value. Where only a bound is given, the exact number is not on record here.

As a reminder, the pIC50 is −log10 of the IC50, conventionally taken in molar units.

T1 sequence (Q07817 whole entry): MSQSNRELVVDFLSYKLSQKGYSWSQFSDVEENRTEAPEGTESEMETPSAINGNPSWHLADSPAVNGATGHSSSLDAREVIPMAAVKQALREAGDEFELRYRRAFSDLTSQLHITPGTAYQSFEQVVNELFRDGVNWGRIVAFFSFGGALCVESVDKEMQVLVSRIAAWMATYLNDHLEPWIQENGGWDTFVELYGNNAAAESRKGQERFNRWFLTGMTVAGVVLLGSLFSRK

Consider `CC1(C)CCC(c2ccc(Cl)cc2)=C(CN2CCN(c3ccc(C(=O)NS(=O)(=O)c4ccc(N[C@H](CCNCCOCCOCCOCCNc5cccc6c5C(=O)N(C5CCC(=O)NC5=O)C6=O)CSc5ccccc5)c(S(=O)(=O)C(F)(F)F)c4)cc3)CC2)C1` (stereo partly shown) [1a], for which the pIC50 in the data set on MOLT-4 cells is 7.22.

With `CCN(CCOCCOCCOCCNc1cccc2c1C(=O)N(C1CCC(=O)NC1=O)C2=O)CC[C@H](CSc1ccccc1)Nc1ccc(S(=O)(=O)NC(=O)c2ccc(N3CCN(CC4=C(c5ccc(Cl)cc5)CCC(C)(C)C4)CC3)cc2)cc1S(=O)(=O)C(F)(F)F` (stereo partly shown) [1b], the pIC50 in the data set on MOLT-4 cells was 7.28.

On to `CC1(C)CCC(c2ccc(Cl)cc2)=C(CN2CCN(c3ccc(C(=O)NS(=O)(=O)c4ccc(N[C@H](CCN(CCOCCOCCOCCNc5cccc6c5C(=O)N(C5CCC(=O)NC5=O)C6=O)C5CC5)CSc5ccccc5)c(S(=O)(=O)C(F)(F)F)c4)cc3)CC2)C1` (stereo partly shown) [1d], for which the pIC50 with MOLT-4 cells is 6.53.

Turning to `CC1(C)CCC(c2ccc(Cl)cc2)=C(CN2CCN(c3ccc(C(=O)NS(=O)(=O)c4ccc(N[C@H](CCN(CCOCCOCCOCCNc5cccc6c5C(=O)N(C5CCC(=O)NC5=O)C6=O)C5CCC5)CSc5ccccc5)c(S(=O)(=O)C(F)(F)F)c4)cc3)CC2)C1` (stereo partly shown) [1e], in the data set with MOLT-4 cells, the pIC50 was 6.48.

With `CC1(C)CCC(c2ccc(Cl)cc2)=C(CN2CCN(c3ccc(C(=O)NS(=O)(=O)c4ccc(N[C@H](CCN(CCOCCOCCOCCNc5cccc6c5C(=O)N(C5CCC(=O)NC5=O)C6=O)C5COC5)CSc5ccccc5)c(S(=O)(=O)C(F)(F)F)c4)cc3)CC2)C1` (stereo partly shown) [1f], the pIC50 with MOLT-4 cells is 6.40.

With `CC1(C)CCC(c2ccc(Cl)cc2)=C(CN2CCN(c3ccc(C(=O)NS(=O)(=O)c4ccc(N[C@H](CCN(CCOCCOCCOCCNc5cccc6c5C(=O)N(C5CCC(=O)NC5=O)C6=O)CC5CCC5)CSc5ccccc5)c(S(=O)(=O)C(F)(F)F)c4)cc3)CC2)C1` (stereo partly shown) [1g], the pIC50 in the data set with MOLT-4 cells was 6.49.

For the compound `CC1(C)CCC(c2ccc(Cl)cc2)=C(CN2CCN(c3ccc(C(=O)NS(=O)(=O)c4ccc(N[C@H](CCN(CCOCCOCCOCCNc5cccc6c5C(=O)N(C5CCC(=O)NC5=O)C6=O)C5CCCCC5)CSc5ccccc5)c(S(=O)(=O)C(F)(F)F)c4)cc3)CC2)C1` (stereo partly shown) [1i], the pIC50 with MOLT-4 cells is under 6.00.

With `CN(CCOCCOCCOCCOc1cccc2c1C(=O)N(C1CCC(=O)NC1=O)C2=O)CC[C@H](CSc1ccccc1)Nc1ccc(S(=O)(=O)NC(=O)c2ccc(N3CCN(CC4=C(c5ccc(Cl)cc5)CCC(C)(C)C4)CC3)cc2)cc1S(=O)(=O)C(F)(F)F` (stereo partly shown) [2a], in the data set on MOLT-4 cells, the pIC50 was 7.98.

On to `CN(CCOCCOCCOCC#Cc1cccc2c1C(=O)N(C1CCC(=O)NC1=O)C2=O)CC[C@H](CSc1ccccc1)Nc1ccc(S(=O)(=O)NC(=O)c2ccc(N3CCN(CC4=C(c5ccc(Cl)cc5)CCC(C)(C)C4)CC3)cc2)cc1S(=O)(=O)C(F)(F)F` (stereo partly shown) [2b], for which the pIC50 with MOLT-4 cells is 8.28. For the same compound, the “fold increase in potency against MOLT-4 cells compared to 2a” value in the data set with MOLT-4 cells (vs 2a) was 2 fold.

For the compound `CN(CCOCCOCCOCCCc1cccc2c1C(=O)N(C1CCC(=O)NC1=O)C2=O)CC[C@H](CSc1ccccc1)Nc1ccc(S(=O)(=O)NC(=O)c2ccc(N3CCN(CC4=C(c5ccc(Cl)cc5)CCC(C)(C)C4)CC3)cc2)cc1S(=O)(=O)C(F)(F)F` (stereo partly shown) [2c], in the data set with MOLT-4 cells, the pIC50 is 8.21.

For the compound `CN(CCOCCOCCN1CCN(c2cccc3c2C(=O)N(C2CCC(=O)NC2=O)C3=O)CC1)CC[C@H](CSc1ccccc1)Nc1ccc(S(=O)(=O)NC(=O)c2ccc(N3CCN(CC4=C(c5ccc(Cl)cc5)CCC(C)(C)C4)CC3)cc2)cc1S(=O)(=O)C(F)(F)F` (stereo partly shown) [2d], in the data set on MOLT-4 cells, the pIC50 was 7.97. Moreover, the “fold weaker cellular activity than 2b” value in the data set on MOLT-4 cells (vs 2b, MOLT-4 cells) is 2 fold.

As for `CN(CCOCCOCCN1CCC(C#Cc2cccc3c2C(=O)N(C2CCC(=O)NC2=O)C3=O)CC1)CC[C@H](CSc1ccccc1)Nc1ccc(S(=O)(=O)NC(=O)c2ccc(N3CCN(CC4=C(c5ccc(Cl)cc5)CCC(C)(C)C4)CC3)cc2)cc1S(=O)(=O)C(F)(F)F` (stereo partly shown) [2e], the pIC50 in the data set on MOLT-4 cells was 7.44. For the same compound, the “fold reduced activity compared to 2d” value in the data set with MOLT-4 cells (vs 2d, MOLT-4 cells) is recorded as about 4 fold.

Consider `CN(CCOCCOCCN1CCC(CCc2cccc3c2C(=O)N(C2CCC(=O)NC2=O)C3=O)CC1)CC[C@H](CSc1ccccc1)Nc1ccc(S(=O)(=O)NC(=O)c2ccc(N3CCN(CC4=C(c5ccc(Cl)cc5)CCC(C)(C)C4)CC3)cc2)cc1S(=O)(=O)C(F)(F)F` (stereo partly shown) [2f], for which, in the data set with MOLT-4 cells, the negative-log IC50 (pIC50) was 7.34.

`CN(CCOCCOCCOCC#Cc1ccc2c(c1)C(=O)N(C1CCC(=O)NC1=O)C2=O)CC[C@H](CSc1ccccc1)Nc1ccc(S(=O)(=O)NC(=O)c2ccc(N3CCN(CC4=C(c5ccc(Cl)cc5)CCC(C)(C)C4)CC3)cc2)cc1S(=O)(=O)C(F)(F)F` (stereo partly shown) [3a]: the pIC50 with MOLT-4 cells was 7.84. Further, the “fold reduced potency against MOLT-4 cells compared to 2b” value with MOLT-4 cells (vs C4-substituted 2b) is listed as about 3 fold.

In the case of `CN(CCOCCOCCOCCCc1ccc2c(c1)C(=O)N(C1CCC(=O)NC1=O)C2=O)CC[C@H](CSc1ccccc1)Nc1ccc(S(=O)(=O)NC(=O)c2ccc(N3CCN(CC4=C(c5ccc(Cl)cc5)CCC(C)(C)C4)CC3)cc2)cc1S(=O)(=O)C(F)(F)F` (stereo partly shown) [3b], the pIC50 with MOLT-4 cells is 8.37.

Take `CN(CCOCCOCCOCC#Cc1cccc2c1CN(C1CCC(=O)NC1=O)C2=O)CC[C@H](CSc1ccccc1)Nc1ccc(S(=O)(=O)NC(=O)c2ccc(N3CCN(CC4=C(c5ccc(Cl)cc5)CCC(C)(C)C4)CC3)cc2)cc1S(=O)(=O)C(F)(F)F` (stereo partly shown) [4a]: the pIC50 with MOLT-4 cells is 8.39.

Take `CN(CCOCCOCCOCCCc1cccc2c1CN(C1CCC(=O)NC1=O)C2=O)CC[C@H](CSc1ccccc1)Nc1ccc(S(=O)(=O)NC(=O)c2ccc(N3CCN(CC4=C(c5ccc(Cl)cc5)CCC(C)(C)C4)CC3)cc2)cc1S(=O)(=O)C(F)(F)F` (stereo partly shown) [4b]: the pIC50 in the data set with MOLT-4 cells is 8.35.

As for `CN(CCOCCOCCOCC#Cc1ccc2c(c1)CN(C1CCC(=O)NC1=O)C2=O)CC[C@H](CSc1ccccc1)Nc1ccc(S(=O)(=O)NC(=O)c2ccc(N3CCN(CC4=C(c5ccc(Cl)cc5)CCC(C)(C)C4)CC3)cc2)cc1S(=O)(=O)C(F)(F)F` (stereo partly shown) [5a], the pIC50 in the data set on MOLT-4 cells is 8.68.

Regarding `CC1(C)CCC(c2ccc(Cl)cc2)=C(CN2CCN(c3ccc(C(=O)NS(=O)(=O)c4ccc(N[C@H](CCN5CCOCC5)CSc5ccccc5)c(S(=O)(=O)C(F)(F)F)c4)cc3)CC2)C1` [ABT-263, navitoclax, reference compound], the pIC50 in the data set with MOLT-4 cells was 6.69.

Regarding `Cc1ncsc1-c1ccc([C@H](C)NC(=O)[C@@H]2C[C@@H](O)CN2C(=O)[C@@H](NC(=O)CCCCCC(=O)N2CCN(CC[C@H](CSc3ccccc3)Nc3ccc(S(=O)(=O)NC(=O)c4ccc(N5CCN(CC6=C(c7ccc(Cl)cc7)CCC(C)(C)C6)CC5)cc4)cc3S(=O)(=O)C(F)(F)F)CC2)C(C)(C)C)cc1` [DT2216], in the data set with NCI-H146 cells, the negative logarithm of the IC50 (pIC50) was 6.56.

As to `CN(CCOCCOCCOCCCc1ccc2c(c1)CN(C1CCC(=O)NC1=O)C2=O)CC[C@H](CSc1ccccc1)Nc1ccc(S(=O)(=O)NC(=O)c2ccc(N3CCN(CC4=C(c5ccc(Cl)cc5)CCC(C)(C)C4)CC3)cc2)cc1S(=O)(=O)C(F)(F)F` (stereo partly shown) [PZ671], the pIC50 with MOLT-4 cells was 8.89. Further, in the data set with MOLT-4 cells (vs XZ739, listed as 5b), the “fold improved cellular activity against MOLT-4 cells compared to XZ739” value is reported as 8 fold. On Bcl-xL [1] (MOLT-4 cells, 100 nM), the “time to almost complete Bcl-xL degradation” value came out at 4 h and the “time to significantly reduced Bcl-xL protein levels” value is at most 2 h. Further, at Bcl-xL [1] (MOLT-4 cells, pretreatment with 1 μM MG-132 for 2 h), the “Bcl-xL degradation after proteasome inhibitor pretreatment” value was “blocked”. In addition, the “fold enhanced degradation potency against Bcl-xL compared to XZ739” value at Bcl-xL [1] (vs XZ739, MOLT-4 cells) is on record as about 6 fold. For the same compound, the “selectivity for MOLT-4 cells over platelets” value in the data set with human platelets is given as 25 fold. Also, the “fold decrease in selectivity for MOLT-4 cells over platelets compared to XZ739” value with human platelets (vs XZ739) is given as about 5 fold. For the same compound, the platelet count recovery entry in the data set on platelets is listed as “rapid recovery observed from the second day onward”. The tumor growth entry in the data set on MOLT-4 xenograft is given as “markedly suppressed the tumor growth”. Further, the “concentration at which Bcl-xL is degraded in human platelets” value at Bcl-xL [2] was “above 1 μM”. In addition, the “cell killing potency in SCLC cell lines compared to XZ739” value in the data set on SCLC cell lines is “more potent than XZ739”. The “PARP and caspase-3 cleavage” value in data set [3] is “dose-dependently increased”.

(Values after article PMC12155403 (RSC Medicinal Chemistry, 2025).)
